Measurements from different studies.
Protocols differ between the studies behind these lines.
Target: Serine/threonine-protein kinase D2 (PRKD2, Homo sapiens, UniProt Q9BZL6)
Residues used in one study (Q9BZL6 1-878): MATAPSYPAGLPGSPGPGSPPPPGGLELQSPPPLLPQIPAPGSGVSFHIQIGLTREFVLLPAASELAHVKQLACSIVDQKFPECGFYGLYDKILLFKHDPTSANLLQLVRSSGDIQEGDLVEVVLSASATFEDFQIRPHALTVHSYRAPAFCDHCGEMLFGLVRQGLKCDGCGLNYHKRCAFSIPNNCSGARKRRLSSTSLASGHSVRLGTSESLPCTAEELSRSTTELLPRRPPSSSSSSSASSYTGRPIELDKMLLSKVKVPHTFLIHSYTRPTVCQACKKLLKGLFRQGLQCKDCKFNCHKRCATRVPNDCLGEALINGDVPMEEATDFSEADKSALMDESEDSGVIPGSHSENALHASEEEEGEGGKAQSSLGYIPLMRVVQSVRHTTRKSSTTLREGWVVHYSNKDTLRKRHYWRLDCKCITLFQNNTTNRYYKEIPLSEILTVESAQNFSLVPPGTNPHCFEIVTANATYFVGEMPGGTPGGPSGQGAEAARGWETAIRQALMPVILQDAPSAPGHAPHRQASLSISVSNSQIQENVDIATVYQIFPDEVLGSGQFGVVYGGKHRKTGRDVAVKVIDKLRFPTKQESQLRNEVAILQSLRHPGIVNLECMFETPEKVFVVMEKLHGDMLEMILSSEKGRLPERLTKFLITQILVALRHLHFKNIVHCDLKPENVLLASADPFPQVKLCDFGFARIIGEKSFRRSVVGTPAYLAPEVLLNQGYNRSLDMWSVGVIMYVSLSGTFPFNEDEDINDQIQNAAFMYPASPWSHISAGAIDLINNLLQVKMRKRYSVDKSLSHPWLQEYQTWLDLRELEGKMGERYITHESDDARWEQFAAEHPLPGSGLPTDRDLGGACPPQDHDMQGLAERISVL

| SMILES | read-out | method | concentration | remaining binding |
| --- | --- | --- | --- | --- |
| CN(C)c1ncc(F)c(-c2cnn3ncccc23)n1 | binding | – | 1 µM | 87% |
| COc1ncc2cc3ccccc3nc2c1C#N | cell-free assay | competition with immobilised ligand | 5 µM | 93% |
| Cc1nc(N2CC[C@@H](O)C2)ncc1-c1cc(C(F)(F)F)cc2[nH]ncc12 | binding | competition with immobilised ligand | 1 µM | 79% |
| O=C(NCC1CCOCC1)c1n[nH]cc1NC(=O)c1c(F)cccc1F | binding | competition with immobilised ligand | 1 µM | 100% |
| O=C(NCCCN1CCOCC1)c1ccc(Nc2ncc(Cl)c(-c3ccc(Cl)s3)n2)cc1 | binding | competition with immobilised ligand | 1 µM | 3.9% |
| CC(=O)N1CCC(c2ccc(C(=O)NC(=N)N)cc2C(F)(F)F)CC1 | cell-free assay | competition with immobilised ligand | 1 µM | 100% |
| COc1cnc(Nc2cccc(S(N)(=O)=O)c2)nc1N1CCN(c2ccccc2)C(=O)C1 | binding | competition with immobilised ligand | 1 µM | 100% |
| CN(C)c1nccc(-c2cnn3ncccc23)n1 | binding | – | 1 µM | 89% |
| O=C(NC[C@@H]1[C@H]2CN(C(=O)OCc3cc(C(F)(F)F)cc(C(F)(F)F)c3)C[C@@H]12)c1ccc2[nH]nnc2c1 | cell-free assay | competition with immobilised ligand | 1 µM | 85% |
| F[C@@H]1CCN(c2nccc(-c3cnn4ncccc34)n2)C1 | binding | – | 1 µM | 100% |
| Nc1ncc2c(n1)-c1c([nH]c3ccc(C#CC4CC4)cc13)CCCC2 | binding | competition with immobilised ligand | 1 µM | 87% |
| Cc1cnc(Nc2ccc(C(=O)N3CCC(N4CCCC4)CC3)cc2)nc1-c1cc2ccccc2s1 | binding | competition with immobilised ligand | 1 µM | 47% |
| FC(F)(F)Oc1cccc(-c2cnc3ccc(-c4ccncc4)nn23)c1 | cell-free assay | competition with immobilised ligand | 5 µM | 99% |
| CC1=C(C#N)[C@@H](c2ccc3[nH]nc(C)c3c2)C(C#N)=C(c2ccc(Cl)cc2)N1 | cell-free assay | competition with immobilised ligand | 1 µM | 100% |
| C[C@@H]1CCN(c2nccc(-c3cnn4ncccc34)n2)C1 | binding | – | 1 µM | 83% |
| O=C(NCCCC1CCCCC1)c1ccc(CNC(=O)c2cnn(-c3ccccc3)c2C(F)(F)F)cc1 | cell-free assay | competition with immobilised ligand | 0.1 µM | 100% |
| N[C@H]1CCN(c2nccc(-c3cnn4ncccc34)n2)C1 | binding | – | 1 µM | 74% |
| O=C(c1ccc(Nc2ncc(Cl)c(-c3ccc(Cl)s3)n2)cc1)N1CCC(N2CCCC2)CC1 | binding | competition with immobilised ligand | 1 µM | 8.7% |
| c1cnn2ncc(-c3ccnc(N4CCC45COC5)n3)c2c1 | binding | – | 1 µM | 89% |
| CNCc1ccccc1-c1csc([C@@H](C)Nc2nc(C)nc3cc(OC)c(OC)cc23)c1 | cell-free assay | competition with immobilised ligand | 1 µM | 100% |
| c1cncc(-c2cccc(Nc3nccc(NC4CCCCC4)n3)c2)c1 | binding | competition with immobilised ligand | 10 µM | 19% |
| CN(c1nccc(-c2cnn3ncccc23)n1)C1CC1 | binding | – | 1 µM | 99% |
